Experimental data as given in PubChem BioAssay AID588828 (Broad Institute, 2011).
The source made the active and inactive calls.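 Rule for the calls: active = compounds cutting labeled HDL uptake fluorescence whose fitted AC50 is within ten times their top tested dose; inconclusive = flat fit with 30 to 70% inhibition, or poor fit; inactive = the rest.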

What follows are compounds tested against Scavenger receptor class B member 1 (Mus musculus) (UniProt Q61009) (assay: inhibitors of SR-BI-mediated DiI-HDL uptake, dose response, ldlA[mSR-BI] CHO cells, fluorescence, dry powder, set 6 (AID 588828)). Details: 3 h.
Scavenger receptor class B member 1 (Mus musculus), sequence (Q61009 whole entry, looked up): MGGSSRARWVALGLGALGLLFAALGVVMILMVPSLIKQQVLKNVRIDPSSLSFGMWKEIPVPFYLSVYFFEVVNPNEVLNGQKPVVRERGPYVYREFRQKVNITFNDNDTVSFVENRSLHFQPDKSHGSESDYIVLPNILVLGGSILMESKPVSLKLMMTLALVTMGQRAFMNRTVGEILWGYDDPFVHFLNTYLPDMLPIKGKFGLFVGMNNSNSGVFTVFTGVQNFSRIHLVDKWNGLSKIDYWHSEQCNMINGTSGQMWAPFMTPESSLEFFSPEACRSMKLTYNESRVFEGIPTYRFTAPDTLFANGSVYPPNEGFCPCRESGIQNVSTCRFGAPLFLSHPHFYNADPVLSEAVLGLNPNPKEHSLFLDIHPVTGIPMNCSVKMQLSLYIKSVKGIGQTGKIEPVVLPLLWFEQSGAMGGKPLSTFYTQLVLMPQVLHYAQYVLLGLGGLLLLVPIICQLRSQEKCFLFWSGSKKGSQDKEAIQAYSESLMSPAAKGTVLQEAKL
How it was run: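 timing = 3 h DiI-HDL exposure, 37 °C | test system = mSR-BI-overexpressing CHO ldlA cells | buffer or medium = BSA/HEPES medium, pH 7.4 | control set = DMSO neutral, BLT-1 positive | measured by = fluorescence, bottom read, excitation 550 nm, emission 595 nm | reagent = DiI-labelled HDL at 10 µg/mL | doses = compound concentration series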
`CCNC(=O)N1CCc2cc(-c3csc(NC(=O)c4cc(OC)cc(OC)c4)n3)ccc21` showed an AC50 of 0.927 nM. Compound `COc1ccc(-c2cc(CC(=O)N(C3CCCCC3)C(C)C(=O)NC3CCCC3)no2)cc1OC` (stereo unspecified) has an AC50 of 3.19 nM. `CC(=O)N1CCc2cc(-c3nc(NC(=O)c4cccc(OC(F)(F)F)c4)sc3C)ccc21` showed an AC50 of 614 nM. For `COCC(=O)N1CCc2cc(-c3csc(NC(=O)c4cc(OC)cc(OC)c4)n3)ccc21`, the AC50 was 3.66 nM. `C[C@@H]1CN([C@H](C)CO)C(=O)c2cc(NC(=O)Cc3cn(C)c4ccccc34)ccc2O[C@H]1CN(C)S(=O)(=O)c1ccc(Cl)cc1` showed an AC50 of 43.8 nM. Work on `COc1cc(OC)cc(C(=O)Nc2nc(-c3ccc4c(c3)CCN4C(=O)OC(C)(C)C)cs2)c1` yielded an AC50 of 6.89 nM. `Cc1ccc2oc(-c3cccc(NC(=O)c4cc(-n5cnnc5)ccc4Cl)c3)nc2c1` gave an AC50 of 568 nM. In the case of `CCC(=O)N1CCc2cc(-c3csc(NC(=O)c4ccc(F)c(OC)c4)n3)ccc21`, the AC50 is reported as 287 nM. Work on `CCC(=O)N1CCc2cc(-c3csc(NC(=O)c4cccc(OC)c4)n3)ccc21` yielded an AC50 of 92.6 nM. With `C[C@H](C(=O)NC1CCCC1)N(C(=O)Cn1nnc(-c2ccc3c(c2)OCO3)n1)C1CCCCC1` the AC50 was 1.22 nM. For `COc1cc(OC)cc(C(=O)Nc2nc(-c3ccc4c(c3)CCN4C(=O)CN(C)C)cs2)c1`, the AC50 was 6.3 nM. For `C[C@@H]1CN([C@@H](C)CO)C(=O)Cc2cc(NC(=O)Nc3ccc(C(F)(F)F)cc3)ccc2O[C@@H]1CN(C)S(=O)(=O)c1ccc(Cl)cc1`, the AC50 was > 22000 nM (inactive). Work on `CCC(=O)N1CC(C)(C)c2cc(-c3csc(NC(=O)c4cc(OC)cc(OC)c4)n3)ccc21` yielded an AC50 of 14.2 nM. Compound `CCCCCCC1CCC/C1=N\NC(N)=S` (stereo unspecified) has an AC50 of 18.7 nM.

Same assay, conditions: 3 h, at 35 µM (top of the series)
With `COc1c(NC(=O)C(=O)c2ccc(OCCN3CCOCC3)c3ccccc23)cc(C(C)(C)C)cc1NS(C)(=O)=O` the “activity change, negative = inhibition” value was “inactive”. In the case of `CC(C)(Sc1cc(C(C)(C)C)c(O)c(C(C)(C)C)c1)Sc1cc(C(C)(C)C)c(O)c(C(C)(C)C)c1`, the “activity change, negative = inhibition” value is reported as “inactive”.
